Test results published in ChEMBL document CHEMBL4007422 (J Med Chem, 2017).
The source made the active and inactive calls. No cut-off for these calls is given here.

Legend:
Cytochrome P450 2E1 = Cytochrome P450 2E1 (Homo sapiens, UniProt P05181); assay: Inhibition of CYP2E1 in human liver microsomes in presence of NADPH by LC-MS/MS analysis; assay type: ADME
In short: (§1)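 Pooled human liver microsomes. IC50 determined from isoform-specific marker activities for CYP1A2, 2A6, 2B6, 2C8, 2C9, 2C19 (mephenytoin hydroxylation) and 2E1.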

Hepatocyte = assay: Induction of CYP1A2 mRNA expression in human hepatocytes at 0.01 to 1 uM after 3 days by qRT-PCR analysis; assay type: ADME, cell-based; details: 72 h
In short: (§2)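 Plateable human hepatocytes exposed to 0.01, 0.1 and 1.0 μM. CYP1A2, CYP2B6 and CYP3A4 induction read as both mRNA expression and enzyme activity.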

[1] = AUC (0 to t) in Wistar rat at 10 mg/kg, po by LC-MS/MS analysis; assay type: ADME, organism-based; details: Wistar, in vivo
Homo sapiens [2] = assay: Toxicity in healthy elderly male human subjects administered as multiple ascending dose for 14 days; details: 336 h
Rattus norvegicus [3] = assay: Increase in acetylcholine level in Wistar rat ventral hippocampus at 3 mg/kg, po after 6 hrs by LC-MS/MS based microdialysis method; assay type: functional, organism-based
In short: (§3)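 Male Wistar rats (240−300 g) fitted under isoflurane with a ventral hippocampal guide cannula (AP −5.2, ML +5.0, DV −3.8 mm from bregma). Probe (4 mm membrane) inserted 16 h before study. Perfusion with aCSF pH 7.2 at 1.5 μL/min, 2 h stabilization, five basal 20-min samples. Test agent given p.o.; donepezil and memantine (1 mg/kg s.c. each) given 30 min later in combination arms. Dialysates collected 6 h (4 h for combination), acetylcholine measured by LC-MS/MS, expressed as % of mean basal.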

Cytochrome P450 2C8 = Cytochrome P450 2C8 (Homo sapiens, UniProt P10632); assay: Inhibition of CYP2C8 in human liver microsomes in presence of NADPH by LC-MS/MS analysis; assay type: ADME; in short: as §1
Salmonella typhimurium [4] = assay: Mutagenicity in Salmonella typhimurium TA1535 in absence of metabolic activation; assay type: toxicity; details: salmonella enterica subsp. enterica serovar typhimurium
[5] = Solubility of the compound in water; assay type: physicochemical; details: buffer
Rattus norvegicus [6] = assay: Increase in acetylcholine level in Wistar rat ventral hippocampus at 3 mg/kg, po in presence of 1 mg/kg of donepezil and memantine administered sc 30 mins post compound treatment measured after 4 hrs by LC-MS/MS based microdialysis method relative to control; assay type: functional; in short: as §3
[7] = target: Alpha-2A adrenergic receptor (Homo sapiens, UniProt P08913); assay: Displacement of [3H] MK-912 from human adrenergic alpha 2A receptor expressed in HT29 cells after 60 mins; assay type: cell-based
Rattus norvegicus [8] = assay: Increase in acetylcholine level in Wistar rat ventral hippocampus at 1 mg/kg, po after 6 hrs by LC-MS/MS based microdialysis method; assay type: functional, organism-based; in short: as §3
[9] = Terminal half life in Beagle dog at 10 mg/kg, po; assay type: ADME, organism-based, Canis lupus familiaris; details: in vivo, read-out: beta t1/2 (converted)
In short: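 Beagle dogs received 10 mg/kg p.o. and 3 mg/kg i.v. in a pharmacokinetic study. From plasma exposure the authors derived AUC0-t, terminal half-life, intravenous clearance, volume of distribution and absolute oral bioavailability.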

[10] = target: T1, 5-hydroxytryptamine receptor 2C (Homo sapiens) (UniProt P28335); assay: Displacement of [3H]-Mesulergine from recombinant human 5-HT2C receptor expressed in HEK293 cell membranes after 180 mins by microbeta scintillation counting analysis
T1 sequence (whole entry): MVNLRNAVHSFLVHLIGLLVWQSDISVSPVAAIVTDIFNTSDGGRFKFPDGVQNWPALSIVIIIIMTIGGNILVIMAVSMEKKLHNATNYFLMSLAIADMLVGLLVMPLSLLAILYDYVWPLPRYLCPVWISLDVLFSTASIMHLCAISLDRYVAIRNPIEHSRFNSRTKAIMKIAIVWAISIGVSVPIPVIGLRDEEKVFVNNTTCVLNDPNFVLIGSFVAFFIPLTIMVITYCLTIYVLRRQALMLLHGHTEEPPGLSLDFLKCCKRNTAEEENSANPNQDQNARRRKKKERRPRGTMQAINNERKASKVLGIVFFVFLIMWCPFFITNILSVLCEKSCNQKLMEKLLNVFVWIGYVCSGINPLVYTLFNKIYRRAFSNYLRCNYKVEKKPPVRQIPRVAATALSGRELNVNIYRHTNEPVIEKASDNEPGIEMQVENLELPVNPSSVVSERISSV

Salmonella typhimurium [11] = assay: Mutagenicity in Salmonella typhimurium TA100 in presence of metabolic activation; assay type: toxicity; details: salmonella enterica subsp. enterica serovar typhimurium
Cytochrome P450 1A2 = Cytochrome P450 1A2 (Homo sapiens, UniProt P05177); assay: Induction of CYP1A2 activity in human hepatocytes at 0.01 to 1 uM preincubated for 3 days followed by substrate addition measured after 30 mins; assay type: ADME, cell-based; details: 0.5 h; in short: as §2
D(3) dopamine receptor = D(3) dopamine receptor (Rattus norvegicus, UniProt P19020); assay: Displacement of [3H] 7-OH DPAT from recombinant rat dopamine D3 receptor expressed in CHO cells after 60 mins; assay type: cell-based
Salmonella typhimurium [12] = assay: Mutagenicity in Salmonella typhimurium TA1535 in presence of metabolic activation; assay type: toxicity; details: salmonella enterica subsp. enterica serovar typhimurium
Rattus norvegicus [13] = assay: Toxicity in Wistar rat assessed as induction of cholinergic side effects at 1 and 3 mg/kg, po in presence of 1 mg/kg of donepezil and memantine administered sc 30 mins post compound treatment measured after 4 hrs by LC-MS/MS based microdialysis method relative to control; assay type: organism-based; details: in vivo
In short: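 The probe (4 mm membrane) was inserted 16 h before the study and perfused with aCSF (pH 7.2) at 1.5 μL/min, with 2 h stabilization. Five 20-min basal samples were taken before oral compound. Donepezil and memantine (1 mg/kg s.c. each) were given 30 min later. Dialysates were collected for 4 h and acetylcholine measured by LC-MS/MS as % of basal. Comparison was against donepezil+memantine by two-way ANOVA.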

Salmonella typhimurium [14] = assay: Mutagenicity in Salmonella typhimurium TA98 in absence of metabolic activation; assay type: toxicity; details: salmonella enterica subsp. enterica serovar typhimurium
Cytochrome P450 2C19 = Cytochrome P450 2C19 (Homo sapiens, UniProt P33261); assay: Inhibition of CYP2C19 in human liver microsomes using mephenytoin as substrate in presence of NADPH by LC-MS/MS analysis; assay type: ADME; in short: as §1
[15] = target: Voltage-gated inwardly rectifying potassium channel KCNH2 (Homo sapiens, UniProt Q12809); assay: Inhibition of astemizole binding to human ERG
In short: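 hERG channel binding assessed as displacement in an astemizole binding assay.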

Cytochrome P450 2C9 = Cytochrome P450 2C9 (Homo sapiens, UniProt P11712); assay: Inhibition of CYP2C9 in human liver microsomes in presence of NADPH by LC-MS/MS analysis; assay type: ADME; in short: as §1
Homo sapiens [16] = species: Homo sapiens; assay: Toxicity in human assessed as changes in QTc interval during phase-I clinical trail
Cytochrome P450 3A4 = Cytochrome P450 3A4 (Homo sapiens, UniProt P08684)
[17] = Apparent volume of distribution in Wistar rat at 10 mg/kg, iv by LC-MS/MS analysis; assay type: ADME, organism-based; details: in vivo, read-out: Vz
[18] = Oral bioavailability in Wistar rat at 10 mg/kg by LC-MS/MS analysis; assay type: ADME, organism-based; details: Wistar, in vivo
Salmonella typhimurium [19] = assay: Mutagenicity in Salmonella typhimurium TA100 in absence of metabolic activation; assay type: toxicity; details: salmonella enterica subsp. enterica serovar typhimurium

Chain of Cytochrome P450 1A2 (P05177 whole entry): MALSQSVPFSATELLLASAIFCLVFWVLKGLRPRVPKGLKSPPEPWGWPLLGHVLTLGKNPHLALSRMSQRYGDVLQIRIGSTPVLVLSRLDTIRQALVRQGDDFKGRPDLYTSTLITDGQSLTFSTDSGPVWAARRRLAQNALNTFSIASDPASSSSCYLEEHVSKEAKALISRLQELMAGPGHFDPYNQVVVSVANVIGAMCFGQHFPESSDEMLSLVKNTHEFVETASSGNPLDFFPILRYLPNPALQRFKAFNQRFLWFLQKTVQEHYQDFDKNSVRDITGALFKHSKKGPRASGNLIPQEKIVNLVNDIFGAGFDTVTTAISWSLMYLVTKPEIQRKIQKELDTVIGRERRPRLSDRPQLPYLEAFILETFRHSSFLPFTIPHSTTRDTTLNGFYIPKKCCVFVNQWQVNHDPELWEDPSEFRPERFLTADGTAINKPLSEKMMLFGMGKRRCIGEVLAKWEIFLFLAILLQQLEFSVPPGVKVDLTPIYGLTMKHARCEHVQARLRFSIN
Chain of Cytochrome P450 2C8 (P10632 whole entry): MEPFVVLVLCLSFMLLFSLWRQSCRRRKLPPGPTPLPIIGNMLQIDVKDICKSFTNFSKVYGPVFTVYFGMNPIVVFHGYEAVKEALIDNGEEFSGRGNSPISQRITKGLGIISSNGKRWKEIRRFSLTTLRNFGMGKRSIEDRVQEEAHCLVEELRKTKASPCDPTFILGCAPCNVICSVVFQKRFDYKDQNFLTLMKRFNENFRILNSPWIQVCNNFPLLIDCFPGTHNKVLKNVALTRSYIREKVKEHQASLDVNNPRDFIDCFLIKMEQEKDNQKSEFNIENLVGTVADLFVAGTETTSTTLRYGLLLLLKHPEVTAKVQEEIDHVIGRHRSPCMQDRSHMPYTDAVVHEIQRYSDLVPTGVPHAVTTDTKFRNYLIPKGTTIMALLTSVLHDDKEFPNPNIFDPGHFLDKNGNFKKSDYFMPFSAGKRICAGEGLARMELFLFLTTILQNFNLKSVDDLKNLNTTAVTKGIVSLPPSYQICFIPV
Chain of Cytochrome P450 2E1 (P05181 whole entry, canonical isoform): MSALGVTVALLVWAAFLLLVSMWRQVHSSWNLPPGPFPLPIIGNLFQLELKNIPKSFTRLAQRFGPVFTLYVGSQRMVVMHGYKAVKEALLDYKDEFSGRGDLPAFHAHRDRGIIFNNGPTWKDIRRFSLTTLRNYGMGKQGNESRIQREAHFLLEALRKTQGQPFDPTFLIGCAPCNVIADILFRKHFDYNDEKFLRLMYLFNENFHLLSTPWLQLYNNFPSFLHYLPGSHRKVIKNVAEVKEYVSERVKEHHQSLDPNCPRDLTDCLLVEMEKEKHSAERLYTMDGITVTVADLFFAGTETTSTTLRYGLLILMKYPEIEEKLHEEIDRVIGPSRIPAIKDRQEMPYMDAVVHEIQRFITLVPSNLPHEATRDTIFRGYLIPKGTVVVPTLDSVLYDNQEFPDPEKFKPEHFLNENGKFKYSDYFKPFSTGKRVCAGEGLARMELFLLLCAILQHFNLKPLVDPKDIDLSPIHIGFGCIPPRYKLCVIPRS
Chain of Voltage-gated inwardly rectifying potassium channel KCNH2 (Q12809 whole entry): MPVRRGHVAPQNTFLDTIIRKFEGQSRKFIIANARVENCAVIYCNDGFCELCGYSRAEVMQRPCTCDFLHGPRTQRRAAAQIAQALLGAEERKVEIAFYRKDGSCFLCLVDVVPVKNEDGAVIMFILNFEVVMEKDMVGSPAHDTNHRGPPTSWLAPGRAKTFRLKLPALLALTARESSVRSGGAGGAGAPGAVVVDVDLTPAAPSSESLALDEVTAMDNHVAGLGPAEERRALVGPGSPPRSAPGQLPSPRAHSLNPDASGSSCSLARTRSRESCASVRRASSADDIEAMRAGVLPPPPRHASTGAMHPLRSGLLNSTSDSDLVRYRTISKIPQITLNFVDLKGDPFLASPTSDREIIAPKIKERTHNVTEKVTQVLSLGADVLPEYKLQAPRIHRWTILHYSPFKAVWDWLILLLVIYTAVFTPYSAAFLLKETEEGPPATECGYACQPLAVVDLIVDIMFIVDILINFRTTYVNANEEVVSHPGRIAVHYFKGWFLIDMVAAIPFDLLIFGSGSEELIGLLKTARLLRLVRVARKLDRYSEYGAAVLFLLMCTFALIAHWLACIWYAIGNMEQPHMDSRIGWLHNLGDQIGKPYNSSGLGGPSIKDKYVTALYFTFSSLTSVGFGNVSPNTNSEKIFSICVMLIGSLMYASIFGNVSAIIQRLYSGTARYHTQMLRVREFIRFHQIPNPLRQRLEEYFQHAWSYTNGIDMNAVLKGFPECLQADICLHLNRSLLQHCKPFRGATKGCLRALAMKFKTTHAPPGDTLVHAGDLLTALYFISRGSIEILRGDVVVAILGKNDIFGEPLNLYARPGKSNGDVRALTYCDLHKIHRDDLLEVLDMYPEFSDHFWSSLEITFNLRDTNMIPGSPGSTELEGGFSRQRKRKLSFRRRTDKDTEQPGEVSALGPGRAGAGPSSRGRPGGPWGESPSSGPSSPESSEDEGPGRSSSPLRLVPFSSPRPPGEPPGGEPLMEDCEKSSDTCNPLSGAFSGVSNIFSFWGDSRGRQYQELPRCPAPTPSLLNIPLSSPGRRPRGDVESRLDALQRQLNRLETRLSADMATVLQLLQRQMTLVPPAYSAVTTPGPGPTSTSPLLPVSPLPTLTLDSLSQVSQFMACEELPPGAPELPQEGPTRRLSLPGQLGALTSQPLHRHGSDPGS
Chain of Cytochrome P450 2C9 (P11712 whole entry): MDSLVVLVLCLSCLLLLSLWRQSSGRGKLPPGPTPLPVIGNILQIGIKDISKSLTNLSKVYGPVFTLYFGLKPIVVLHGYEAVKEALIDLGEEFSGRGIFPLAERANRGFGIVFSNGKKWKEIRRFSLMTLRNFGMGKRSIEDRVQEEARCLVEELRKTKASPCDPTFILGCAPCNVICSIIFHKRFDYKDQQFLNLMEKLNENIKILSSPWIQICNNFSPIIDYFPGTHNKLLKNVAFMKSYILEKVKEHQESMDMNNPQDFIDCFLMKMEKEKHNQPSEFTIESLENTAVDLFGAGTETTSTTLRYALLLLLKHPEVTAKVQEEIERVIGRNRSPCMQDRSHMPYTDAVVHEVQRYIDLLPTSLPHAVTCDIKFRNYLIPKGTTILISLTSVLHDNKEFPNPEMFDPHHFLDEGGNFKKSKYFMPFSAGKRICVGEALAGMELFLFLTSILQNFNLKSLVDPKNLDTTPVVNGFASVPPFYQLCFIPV
Chain of D(3) dopamine receptor (P19020 whole entry): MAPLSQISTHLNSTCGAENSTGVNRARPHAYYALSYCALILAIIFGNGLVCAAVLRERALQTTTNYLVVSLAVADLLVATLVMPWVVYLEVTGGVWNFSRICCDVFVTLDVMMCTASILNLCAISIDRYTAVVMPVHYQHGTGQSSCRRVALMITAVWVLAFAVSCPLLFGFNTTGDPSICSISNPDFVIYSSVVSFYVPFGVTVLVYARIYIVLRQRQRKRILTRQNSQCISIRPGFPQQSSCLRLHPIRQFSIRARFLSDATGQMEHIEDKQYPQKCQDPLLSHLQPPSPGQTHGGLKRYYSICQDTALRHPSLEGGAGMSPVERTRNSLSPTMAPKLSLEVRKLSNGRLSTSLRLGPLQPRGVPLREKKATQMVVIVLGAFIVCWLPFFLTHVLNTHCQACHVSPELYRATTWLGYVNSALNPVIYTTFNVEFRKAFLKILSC
Chain of Cytochrome P450 3A4 (P08684 whole entry): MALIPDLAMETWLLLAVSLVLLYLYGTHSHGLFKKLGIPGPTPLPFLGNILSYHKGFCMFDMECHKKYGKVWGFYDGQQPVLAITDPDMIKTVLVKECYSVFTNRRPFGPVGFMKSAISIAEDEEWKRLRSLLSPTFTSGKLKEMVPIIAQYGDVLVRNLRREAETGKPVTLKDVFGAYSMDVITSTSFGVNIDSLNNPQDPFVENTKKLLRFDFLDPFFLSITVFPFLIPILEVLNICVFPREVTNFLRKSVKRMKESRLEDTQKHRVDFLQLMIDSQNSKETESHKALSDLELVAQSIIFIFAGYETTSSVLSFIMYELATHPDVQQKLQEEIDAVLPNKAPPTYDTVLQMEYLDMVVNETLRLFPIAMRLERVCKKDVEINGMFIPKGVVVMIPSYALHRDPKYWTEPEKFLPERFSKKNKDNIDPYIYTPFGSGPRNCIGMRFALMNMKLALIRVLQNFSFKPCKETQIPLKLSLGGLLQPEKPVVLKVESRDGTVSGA
Chain of Cytochrome P450 2C19 (P33261 whole entry): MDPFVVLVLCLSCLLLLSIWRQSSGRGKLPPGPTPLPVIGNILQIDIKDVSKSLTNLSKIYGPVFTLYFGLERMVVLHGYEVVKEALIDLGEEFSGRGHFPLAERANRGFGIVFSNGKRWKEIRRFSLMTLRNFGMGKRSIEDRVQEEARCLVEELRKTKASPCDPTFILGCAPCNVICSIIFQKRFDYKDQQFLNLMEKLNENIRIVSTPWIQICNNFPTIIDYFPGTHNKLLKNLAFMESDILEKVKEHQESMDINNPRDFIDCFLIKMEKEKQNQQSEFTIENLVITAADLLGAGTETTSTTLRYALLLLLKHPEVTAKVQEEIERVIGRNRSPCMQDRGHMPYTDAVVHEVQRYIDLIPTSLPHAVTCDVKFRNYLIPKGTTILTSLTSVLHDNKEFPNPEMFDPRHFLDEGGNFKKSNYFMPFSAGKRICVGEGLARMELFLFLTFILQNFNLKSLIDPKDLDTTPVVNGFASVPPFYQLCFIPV

COc1ccc2c(c1)c(CN1CCN(C)CC1)cn2S(=O)(=O)c1ccccc1Br.CS(=O)(=O)O.O
IC50 (Cytochrome P450 2E1): > 10 µM
Activity (Hepatocyte): Non-Toxic
AUC(0-t) [1]: 784 ng·h/mL
Activity (Homo sapiens [2]): Non-Toxic
Activity (Rattus norvegicus [3]): Active
IC50 (Cytochrome P450 2C8): > 10 µM
Activity (Salmonella typhimurium [4]): Non-Toxic
solubility [5]: 1200 mg/mL
Activity (Rattus norvegicus [6]): 2136%
Ki [7]: 2.57 µM
Activity (Rattus norvegicus [8]): inactive
half-life [9]: 3.5 h
Activity [10]: inactive
Activity (Salmonella typhimurium [11]): Non-Toxic
Activity (Cytochrome P450 1A2): Not Active
Ki (D(3) dopamine receptor): 0.616 µM
Activity (Salmonella typhimurium [12]): Non-Toxic
Activity (Rattus norvegicus [13]): Non-Toxic
Activity (Salmonella typhimurium [14]): Non-Toxic
IC50 (Cytochrome P450 2C19): 5.7 µM
inhibition (INH) [15]: Not Active
IC50 (Cytochrome P450 2C9): > 10 µM
Activity (Homo sapiens [16]): Non-Toxic
IC50 (Cytochrome P450 3A4): 1.5 µM
Vd [17]: 4.41 L/kg
bioavailability [18]: 24.9%
Activity (Salmonella typhimurium [19]): Non-Toxic
